Experimental data as given in ChEMBL document CHEMBL1128299, “Electrophilic N-benzylnaltrindoles as delta opioid receptor-selective antagonists” (J Med Chem, 1995).
pKi: −log10 of the molar value.

Legend:
[1] = target: Delta-type opioid receptor (Mus musculus) (UniProt P32300); assay: Antagonistic activity against opioid delta receptor in mouse vas deferens after 30 min incubation. Preparation was washed (5x) with buffer after incubation with antagonist.; assay type: functional, tissue-based
Summary of the method: (§1)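 Electrically stimulated mouse vas deferens with DADLE as the delta agonist. Antagonist at 100 nM was incubated for the stated time (10, 30 or 60 min). The preparation was then washed 5 times with buffer before agonist IC50 was measured. Result is the IC50 ratio, agonist IC50 with antagonist over control IC50.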

[2] = target: T1, Opioid receptors; delta & kappa (Homo sapiens) (UniProt P41145+P41143); assay: Selectivity ratio as the ratio of IC50 ratio of delta receptor to that of kappa receptor.; assay type: functional
Summary of the method: (§2)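 Each selectivity value is the delta IC50 ratio from mouse vas deferens (DADLE, 100 nM antagonist, 30 min) divided by the kappa (ethylketazocine) or mu (morphine) IC50 ratio from guinea pig ileum. A value of 1 was used wherever an IC50 ratio was below 1.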

[3] = system: Mus musculus; assay: Tested in vivo for antagonistic activity against antinociceptive effect of icv-administered DSLET in mice at 24 hr; assay type: functional
Summary of the method: (§3)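 Mice were pretreated icv with antagonist at 5 nmol. Antinociception from icv DPDPE (delta1) or DSLET (delta2) was measured 1.5 or 24 h later. ED50 ratio is pretreated ED50 over control ED50. Selectivity is the DSLET ED50 ratio divided by the DPDPE ED50 ratio.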

[4] = target: Delta-type opioid receptor (Mus musculus) (UniProt P32300); assay: Tested […] for antagonistic activity against opioid delta receptor in mice at incubation time of 60 minutes. Preparation was washed (5x) with buffer after incubation with antagonist.; assay type: functional
[5] = target: Mu-type opioid receptor (Cavia porcellus) (UniProt P97266); assay: Antagonistic activity against Opioid receptor mu 1 in guinea pig ileum assay; assay type: functional, tissue-based
Summary of the method: (§4)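 Electrically stimulated guinea pig ileum. Antagonist present at 100 nM during a 30 min incubation. Agonists were morphine (mu) and ethylketazocine (kappa). Antagonism was expressed as IC50 ratio: agonist IC50 with antagonist divided by control IC50.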

[6] = target: Mu-type opioid receptor (Cavia porcellus, UniProt P97266); assay: Tested for binding affinity against mu opioid receptor using [3H]DAMGO as a radioligand in the guinea pig brain membranes.; assay type: cell membranes
Summary of the method: (§5)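 Radioligand competition in guinea pig brain membranes. Kappa sites were labelled with [3H]U69593 and mu sites with [3H]DAMGO. Delta1 sites used [3H]DPDPE and delta2 sites used [3H]DSLET, both in the presence of 100 nM unlabelled DAMGO. Results are reported as Ki.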

[7] = target: T2, Opioid receptors; mu & delta (Homo sapiens) (UniProt P41143+P35372); assay: Selectivity ratio as ratio of Ki value towards mu receptor to that of delta-1 receptor.; assay type: protein assay
[8] = system: Mus musculus; assay: Tested in vivo for antagonistic activity against antinociceptive effect of icv-administered DPDPE in mice at 24 hr; assay type: functional; summary of the method: as §3
[9] = target: T1, Opioid receptors; delta & kappa (Homo sapiens); assay: Selectivity ratio as ratio of Ki value towards kappa receptor to that of delta-1 receptor.; assay type: protein assay
[10] = target: Delta-type opioid receptor (Homo sapiens) (UniProt P41143); assay: Selectivity ratio as ratio of ED50 value against delta-2 receptor to that delta-1 receptor after hours of administration,; assay type: functional, organism-based; summary of the method: as §3
[11] = system: Mus musculus; assay: Tested in vivo for antagonistic activity against antinociceptive effect of icv-administered DPDPE in mice at 1.5 hr; assay type: functional; summary of the method: as §3
[12] = target: Kappa-type opioid receptor (Cavia porcellus) (UniProt P41144); assay: Antagonistic activity against Opioid receptor kappa 1 in guinea pig ileum assay; assay type: functional, tissue-based; summary of the method: as §4
[13] = target: Delta-type opioid receptor (Homo sapiens) (UniProt P41143); assay: Selectivity ratio as ratio of ED50 value against delta-2 receptor to that delta-1 receptor after 1.5 administration.; assay type: functional, organism-based; summary of the method: as §3
[14] = system: Mus musculus; assay: Tested in vivo for antagonistic activity against antinociceptive effect of icv-administered DSLET in mice at 1.5 hr; assay type: functional; summary of the method: as §3
[15] = target: T2, Opioid receptors; mu & delta (Homo sapiens); assay: Selectivity ratio as the ratio of IC50 ratio of delta receptor to that of mu receptor.; assay type: functional; summary of the method: as §2
[16] = target: Kappa-type opioid receptor (Cavia porcellus, UniProt P41144); assay: Tested for binding affinity against Opioid receptor kappa 1 using [3H]U-69593 as a radioligand in the guinea pig brain membranes.; assay type: cell membranes; summary of the method: as §5
[17] = target: Delta-type opioid receptor (Mus musculus) (UniProt P32300); assay: Antagonistic activity against opioid delta receptor in mouse vas deferens after 10 minutes. Preparation was washed (5x) with buffer after incubation with antagonist.; assay type: functional, tissue-based; summary of the method: as §1
[18] = target: Delta-type opioid receptor (Mus musculus) (UniProt P32300); assay: Antagonistic activity against opioid delta receptor in mouse vas deferens after 30 min. IC50 ratio determined without washing (prewash).; assay type: functional
Summary of the method: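 Electrically stimulated mouse vas deferens with DADLE as the delta agonist. Antagonist at 100 nM was incubated for 30 min. Agonist IC50 was measured directly without washing. Result is the IC50 ratio versus control agonist IC50.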

Chain of Mu-type opioid receptor (P97266 whole entry): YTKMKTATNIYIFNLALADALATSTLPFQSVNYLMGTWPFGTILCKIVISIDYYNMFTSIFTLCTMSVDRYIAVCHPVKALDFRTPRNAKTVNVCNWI
Chain of Mu-type opioid receptor (Cavia porcellus) (P97266 whole entry): as above
Chain of Delta-type opioid receptor (Homo sapiens) (P41143 whole entry): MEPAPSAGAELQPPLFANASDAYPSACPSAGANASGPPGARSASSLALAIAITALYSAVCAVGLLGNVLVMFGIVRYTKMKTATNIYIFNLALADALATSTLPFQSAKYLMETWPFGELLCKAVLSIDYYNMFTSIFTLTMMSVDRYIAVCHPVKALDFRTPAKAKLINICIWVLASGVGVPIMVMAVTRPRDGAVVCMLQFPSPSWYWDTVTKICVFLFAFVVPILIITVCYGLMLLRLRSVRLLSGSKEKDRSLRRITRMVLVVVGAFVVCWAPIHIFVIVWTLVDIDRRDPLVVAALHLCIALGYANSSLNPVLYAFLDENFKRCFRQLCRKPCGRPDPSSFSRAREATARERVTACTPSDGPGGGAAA
T1 sequence (P41143 whole entry, looked up): as the sequence (P41143 whole entry) above
T1 sequence (P41145 whole entry, looked up): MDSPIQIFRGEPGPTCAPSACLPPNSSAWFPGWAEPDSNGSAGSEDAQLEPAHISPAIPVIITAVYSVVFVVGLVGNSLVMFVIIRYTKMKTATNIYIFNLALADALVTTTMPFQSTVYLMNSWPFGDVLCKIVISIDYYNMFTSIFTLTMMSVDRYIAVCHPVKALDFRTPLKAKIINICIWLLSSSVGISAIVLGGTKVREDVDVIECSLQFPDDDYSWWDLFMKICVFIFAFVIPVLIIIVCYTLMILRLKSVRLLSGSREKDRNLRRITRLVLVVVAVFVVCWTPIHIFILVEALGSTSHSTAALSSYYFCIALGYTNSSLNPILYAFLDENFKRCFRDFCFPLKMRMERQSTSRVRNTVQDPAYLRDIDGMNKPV
Chain of Kappa-type opioid receptor (P41144 whole entry): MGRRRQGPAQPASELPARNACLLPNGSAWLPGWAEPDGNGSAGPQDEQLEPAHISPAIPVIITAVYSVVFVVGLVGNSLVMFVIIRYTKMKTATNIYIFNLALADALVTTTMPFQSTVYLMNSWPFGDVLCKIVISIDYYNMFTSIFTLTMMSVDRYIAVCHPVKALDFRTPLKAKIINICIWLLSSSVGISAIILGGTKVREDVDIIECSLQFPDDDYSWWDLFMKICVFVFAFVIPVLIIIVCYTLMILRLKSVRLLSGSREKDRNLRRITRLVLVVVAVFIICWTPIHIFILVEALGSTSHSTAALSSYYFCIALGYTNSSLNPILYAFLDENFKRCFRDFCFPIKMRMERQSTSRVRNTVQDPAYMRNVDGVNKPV
Chain of Kappa-type opioid receptor (Cavia porcellus) (P41144 whole entry): as above
Chain of Delta-type opioid receptor (Mus musculus) (P32300 whole entry): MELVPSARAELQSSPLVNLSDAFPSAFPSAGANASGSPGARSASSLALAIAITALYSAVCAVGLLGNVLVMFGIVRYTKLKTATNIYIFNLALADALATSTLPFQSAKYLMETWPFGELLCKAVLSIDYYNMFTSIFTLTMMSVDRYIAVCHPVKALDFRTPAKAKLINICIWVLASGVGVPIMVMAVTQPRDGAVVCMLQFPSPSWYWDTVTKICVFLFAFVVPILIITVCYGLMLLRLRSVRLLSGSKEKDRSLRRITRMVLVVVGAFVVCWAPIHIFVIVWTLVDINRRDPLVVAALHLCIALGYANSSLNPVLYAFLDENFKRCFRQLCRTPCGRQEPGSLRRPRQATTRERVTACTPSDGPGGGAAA
T2 sequence (P35372 whole entry, looked up): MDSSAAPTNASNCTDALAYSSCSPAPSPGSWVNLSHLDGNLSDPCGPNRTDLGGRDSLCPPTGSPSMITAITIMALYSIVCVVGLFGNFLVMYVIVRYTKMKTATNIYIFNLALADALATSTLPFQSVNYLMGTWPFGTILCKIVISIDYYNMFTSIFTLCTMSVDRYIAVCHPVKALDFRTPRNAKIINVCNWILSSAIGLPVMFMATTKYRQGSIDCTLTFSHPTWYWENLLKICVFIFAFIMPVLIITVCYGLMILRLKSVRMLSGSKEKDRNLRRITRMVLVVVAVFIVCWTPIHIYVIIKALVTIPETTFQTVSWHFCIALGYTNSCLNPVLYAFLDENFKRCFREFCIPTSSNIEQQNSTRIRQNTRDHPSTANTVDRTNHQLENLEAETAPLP
T2 sequence (P41143 whole entry, looked up): as the sequence (P41143 whole entry) above

Row | SMILES | IC50 ratio [1] | Selectivity [2] | ED50 ratio [3] | IC50 ratio [4] | IC50 ratio [5] | pKi [6] | Selectivity [7] | ED50 ratio [8] | Selectivity [9] | Selectivity [10] | ED50 ratio [11] | IC50 ratio [12] | Selectivity [13] | ED50 ratio [14] | Selectivity [15] | pKi [16] | IC50 ratio [17] | IC50 ratio [18]
1 | Oc1ccc2c3c1O[C@H]1c4c(c5ccccc5n4Cc4ccccc4N=C=S)C[C@@]4(O)C(C2)N(CC2CC2)CCC314 (some centres not stated) | 39 | 45 | 8.8 | 216 | 0.6 | 6.82 | 76 | 19.4 | 308 | 0.5 | 1.1 | 1.3 | 1.3 | 1.4 | 57 | 6.21 | 23 | 57
2 | O=C(CBr)Nc1cccc(Cn2c3c(c4ccccc42)C[C@@]2(O)C4Cc5ccc(O)c6c5C2(CCN4CC2CC2)[C@H]3O6)c1 (some centres not stated) | 51 | 511 | 6.9 | – | 3.8 | 7.82 | 805 | 2.8 | 463 | 2.5 | 1 | 0.9 | 2.4 | 2.4 | 135 | 8.06 | 44 | 511
3 | Oc1ccc2c3c1O[C@H]1c4c(c5ccccc5n4Cc4cccc(N=C=S)c4)C[C@@]4(O)C(C2)N(CC2CC2)CCC314 (some centres not stated) | – | – | 4.1 | – | 0.8 | 7.18 | 16 | 3.5 | 5 | 1.2 | 1.1 | 1.2 | 1.7 | 1.9 | – | 6.98 | – | –
4 | CC(=O)Nc1ccccc1Cn1c2c(c3ccccc31)C[C@@]1(O)C3Cc4ccc(O)c5c4C1(CCN3CC1CC1)[C@H]2O5 (some centres not stated) | 10 | 42 | – | – | 1.9 | – | – | – | – | – | – | 1.3 | – | – | 29 | – | – | 54
5 | O=C(CI)Nc1ccccc1Cn1c2c(c3ccccc31)C[C@@]1(O)C3Cc4ccc(O)c5c4C1(CCN3CC1CC1)[C@H]2O5 (some centres not stated) | 25.5 | 51 | – | – | 0.7 | – | – | – | – | – | – | 0.5 | – | – | 51 | – | 51.2 | 50.7
6 | Oc1ccc2c3c1O[C@H]1c4c(c5ccccc5n4Cc4ccc(N=C=S)cc4)C[C@@]4(O)C(C2)N(CC2CC2)CCC314 (some centres not stated) | 20 | 18 | 4.2 | – | 1.3 | 6.54 | 55 | 2.5 | 46 | 1.7 | 1.1 | 0.6 | 3.5 | 3.8 | 25 | 6.61 | 6.7 | 18
7 | Oc1ccc2c3c1O[C@H]1c4c(c5ccccc5n4Cc4ccccc4)C[C@@]4(O)C(C2)N(CC2CC2)CCC314 (some centres not stated) | – | 208 | 11.1 | – | 1.6 | – | – | 1.5 | – | 7.4 | 1 | 0.4 | 3.2 | 3.2 | 131 | – | – | 208
8 | O=C(CBr)Nc1ccccc1Cn1c2c(c3ccccc31)C[C@@]1(O)C3Cc4ccc(O)c5c4C1(CCN3CC1CC1)[C@H]2O5 (some centres not stated) | 13 | 33 | – | – | 1.7 | – | – | – | – | – | – | 1.1 | – | – | 21 | – | – | 35
9 | O=C(CBr)Nc1ccc(Cn2c3c(c4ccccc42)C[C@@]2(O)C4Cc5ccc(O)c6c5C2(CCN4CC2CC2)[C@H]3O6)cc1 (some centres not stated) | 12 | 30 | – | 1.4 | 0.7 | – | – | – | – | – | – | 0.9 | – | – | 30 | – | 3.6 | 30
10 | CC(=O)Nc1ccc(Cn2c3c(c4ccccc42)C[C@@]2(O)C4Cc5ccc(O)c6c5C2(CCN4CC2CC2)[C@H]3O6)cc1 (some centres not stated) | 3.1 | 31 | – | 7.1 | 0.9 | – | – | – | – | – | – | 0.2 | – | – | 31 | – | 1.6 | 31
11 | CC(=O)Nc1cccc(Cn2c3c(c4ccccc42)C[C@@]2(O)C4Cc5ccc(O)c6c5C2(CCN4CC2CC2)[C@H]3O6)c1 (some centres not stated) | 18 | 31 | – | – | 5.3 | – | – | – | – | – | – | 0.9 | – | – | 31 | – | 16 | 33
